How the values were obtained:
[1] = test system: postoperative pain in patients who underwent elective abdominal surgery; assay: HSK21542-303 phase 3 trial: efficacy; assay type: in vivo, human; conditions: for SPID0–12h, LS mean (SE): 1.0 μg/kg (tramadol 50 mg/dose) i.v. at 0, 8, 16 h; for Time to rescue analgesic initiation, P25 (95% CI): 25th percentile; for Cumulative rescue analgesic dose 0–12h / Cumulative rescue analgesic dose 0–24 h: flurbiprofen axetil i.v.; for Cumulative rescue analgesic dose 0–12h / Cumulative rescue analgesic dose 0–24 h / Duration of analgesic effect / Patient satisfaction score / Physician satisfaction score: mean (SD); for Rescue analgesic received 0–12h, n (%) / Rescue analgesic received 0–24 h, n (%): rescue flurbiprofen axetil 50 mg i.v.; for NRS ≤3 12 h, n (%) / NRS ≤3 24 h, n (%): resting pain; for Patient satisfaction score / Physician satisfaction score: scale 0–10 at 24 h
[2] = test system: patients who underwent elective abdominal surgery; assay: HSK21542-303: safety; assay type: in vivo, human
Method in brief: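 First dose given by i.v. pump within 10 min of randomization and a resting NRS ≥4 (within 4 h postsurgery); three doses 8 h ±15 min apart. Rescue flurbiprofen axetil 50 mg i.v. Antiemetic on demand only, tropisetron 2.5 mg preferred. TEAEs graded by CTCAE v5.0, with labs, ECG and vital signs over an 8-day follow-up.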

[3] = cited from earlier work
[4] = HSK21542-303, FAS, flurbiprofen axetil 50 mg i.v.
[5] = HSK21542-303, follow-up period, arms taken as HSK21542 vs tramadol vs placebo

## COc1cccc(C2(O)CCCCC2CN(C)C)c1 (stereo not drawn) [Tramadol, tramadol]
[1]; HSK21542-303, FAS
  patients with NRS ≤3 within 12 h: 51.2%
  patients with NRS ≤3 within 24 h: 48.1%
  SPID0–12h, LS mean (SE): −28.7 (1.11)
  Time to rescue analgesic initiation, P25 (95% CI): 1.17 (0.53, 4.57) h
  Cumulative rescue analgesic dose 0–12h: 26.7 (44.21) mg
  Cumulative rescue analgesic dose 0–24 h: 29.3 (46.78) mg
  Duration of analgesic effect: 21.3 (5.46) h
  Rescue analgesic received 0–12h, n (%): 44 (34.1) n (%)
  Rescue analgesic received 0–24 h, n (%): 46 (35.7) n (%)
  NRS ≤3 12 h, n (%): 66 (51.2) n (%)
  NRS ≤3 24 h, n (%): 62 (48.1) n (%)
  Patient satisfaction score: 8.5 (1.58)
  Physician satisfaction score: 8.4 (1.42)
[1]; [4]
  patients who received rescue analgesics within 0–12 h after first dose: 34.1%
  patients who received rescue analgesics within 0–24 h after first dose: 35.7%
[1]; HSK21542-303, PPS
  SPID0–12h, LS mean (SE): −29.8 (0.99)
  Time to rescue analgesic initiation, P25 (95% CI): 1.89 (0.60, 12.73) h
  Cumulative rescue analgesic dose 0–12h: 23.3 (39.39) mg
  Cumulative rescue analgesic dose 0–24 h: 26.0 (42.68) mg
  Duration of analgesic effect: 22.4 (3.09) h
  Rescue analgesic received 0–12h, n (%): 39 (32.5) n (%)
  Rescue analgesic received 0–24 h, n (%): 41 (34.2) n (%)
  NRS ≤3 12 h, n (%): 63 (52.5) n (%)
  NRS ≤3 24 h, n (%): 59 (49.2) n (%)
  Patient satisfaction score: 8.5 (1.59)
  Physician satisfaction score: 8.4 (1.43)
[2]; HSK21542-303
  incidence of nausea: 41.9%
  incidence of vomiting: 38.0%
  patients administered antiemetics within 24 h post first dose: 54 (41.9%) n (%)
  patients with TEAEs that led to study withdrawal: two
[2]; HSK21542-303, safety set
  Anemia: 16 (12.4) n (%)
  Decreased lymphocyte count: 0 n (%)
  Decreased serum potassium: 3 (2.3) n (%)
  Decreased thyroid-stimulating hormone: 0 n (%)
  Drug-related TEAE: 74 (57.4) n (%)
  Fever: 10 (7.8) n (%)
  Hematuria: 2 (1.6) n (%)
  Hypokalemia: 10 (7.8) n (%)
  Inflammation: 1 (0.8) n (%)
  Nausea: 54 (41.9) n (%)
  SAE: 1 (0.8) n (%)
  Vomiting: 49 (38.0) n (%)
[2]; HSK21542-303, safety set, 1.0 μg/kg (tramadol 50 mg/dose) i.v. at 0, 8, 16 h
  Any AE: 108 (83.7) n (%)
[2]; HSK21542-303, safety set, listed as tramadol
  SAE: One
[2]; [5]
  abnormal diastolic blood pressure: 0 cases
  abnormal heart rate: 1 case
  abnormal systolic blood pressure: 0 case
[3]
  excretion: mainly excreted via the kidneys

— article PMC12103582 (Nature Communications, 2025)
